Converted amounts (≈) assume the structure as drawn.
Experiments:
Staphylococcus aureus [1] = test: Antibacterial activity against methicillin-resistant Staphylococcus aureus ATCC 33591 measured after overnight incubation by broth double-dilution method; type: functional
Method in brief: (§1)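 MIC by broth double-dilution in liquid Mueller-Hinton medium. Values are reported in µg/mL.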

Staphylococcus aureus [2] = test: Antibacterial activity against methicillin-resistant Staphylococcus aureus C2 measured after overnight incubation by broth double-dilution method; type: functional; method in brief: as §1
[3] = tested on: Staphylococcus epidermidis; test: Antibacterial activity against Staphylococcus epidermidis ATCC 35984 measured after overnight incubation by broth double-dilution method; type: functional; conditions: RP62A
Method in brief: (§2)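 MIC by broth double-dilution in Mueller-Hinton medium. Re-testing at the time-kill inoculum used 1×10^6 CFU/mL.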

Staphylococcus aureus [4] = test: Antibacterial activity against methicillin-resistant Staphylococcus aureus 2 measured after overnight incubation by broth double-dilution method; type: functional; method in brief: as §1
Staphylococcus aureus [5] = test: Antibacterial activity against methicillin-resistant Staphylococcus aureus S14 measured after overnight incubation by broth double-dilution method; type: functional; method in brief: as §1
Enterococcus faecium = test: Antibacterial activity against Enterococcus faecium BM4105-RF measured after overnight incubation by broth double-dilution method; type: functional; method in brief: as §1
Enterococcus = test: Antibacterial activity against Vancomycin-resistant Enterococcus measured after overnight incubation by broth double-dilution method; type: functional; method in brief: as §1
Staphylococcus aureus [6] = test: Antibacterial activity against methicillin-resistant Staphylococcus aureus USA100 measured after overnight incubation by broth double-dilution method; type: functional; method in brief: as §1
Staphylococcus aureus [7] = test: Antibacterial activity against methicillin-resistant Staphylococcus aureus USA200 measured after overnight incubation by broth double-dilution method; type: functional; method in brief: as §1
Enterococcus faecalis [8] = test: Antibacterial activity against Enterococcus faecalis ATCC 49533 measured after overnight incubation by broth double-dilution method; type: functional; method in brief: as §2
Staphylococcus aureus [9] = test: Antibacterial activity against methicillin-resistant Staphylococcus aureus C16 measured after overnight incubation by broth double-dilution method; type: functional; method in brief: as §1
Staphylococcus aureus [10] = test: Antibacterial activity against methicillin-resistant Staphylococcus aureus 1 measured after overnight incubation by broth double-dilution method; type: functional; method in brief: as §1
Enterococcus faecalis [11] = test: Antibacterial activity against Enterococcus faecalis ATCC 29212 measured after overnight incubation by broth double-dilution method; type: functional; method in brief: as §2
Listeria monocytogenes = test: Antibacterial activity against Listeria monocytogenes ATCC 19115 measured after overnight incubation by broth double-dilution method; type: functional; method in brief: as §2
Staphylococcus aureus [12] = test: Antibacterial activity against methicillin-resistant Staphylococcus aureus C1 measured after overnight incubation by broth double-dilution method; type: functional; method in brief: as §1
Staphylococcus aureus [13] = test: Antibacterial activity against methicillin-resistant Staphylococcus aureus NRS77 measured after overnight incubation by broth double-dilution method; type: functional; method in brief: as §1
Staphylococcus aureus [14] = test: Antibacterial activity against methicillin-resistant Staphylococcus aureus C7 measured after overnight incubation by broth double-dilution method; type: functional; method in brief: as §1
Staphylococcus aureus [15] = test: Antibacterial activity against methicillin-resistant Staphylococcus aureus S22 measured after overnight incubation by broth double-dilution method; type: functional; method in brief: as §1
Staphylococcus aureus [16] = test: Antibacterial activity against methicillin-resistant Staphylococcus aureus NRS4 measured after overnight incubation by broth double-dilution method; type: functional; method in brief: as §1
[17] = tested on: Mycolicibacterium smegmatis; test: Antibacterial activity against Mycobacterium smegmatis MC2-155 measured after overnight incubation by broth double-dilution method; type: functional; conditions: str. MC2 155; method in brief: as §1
[18] = tested on: Staphylococcus epidermidis; test: Antibiofilm activity against Staphylococcus epidermidis ATCC 35984 assessed as reduction of biofilm at […] measured after 24 hrs by crystal violet staining based method relative to control; type: functional, RP62A; design: scale not given: the % may be the effect or the level left
Staphylococcus aureus [19] = test: Antibacterial activity against methicillin-resistant Staphylococcus aureus S17 measured after overnight incubation by broth double-dilution method; type: functional; method in brief: as §1
Staphylococcus aureus [20] = test: Antibacterial activity against methicillin-sensitive Staphylococcus aureus ATCC 25923 measured after overnight incubation by broth double-dilution method; type: functional; method in brief: as §1
Staphylococcus aureus [21] = test: Antibacterial activity against methicillin-sensitive Staphylococcus aureus ATCC 29213 measured after overnight incubation by broth double-dilution method; type: functional; method in brief: as §1
Staphylococcus aureus [22] = test: Antibacterial activity against methicillin-resistant Staphylococcus aureus USA300 measured after overnight incubation by broth double-dilution method; type: functional; method in brief: as §1
Staphylococcus aureus [23] = test: Antibacterial activity against methicillin-resistant Staphylococcus aureus G1 measured after overnight incubation by broth double-dilution method; type: functional; method in brief: as §1
Staphylococcus aureus [24] = test: Antibacterial activity against methicillin-resistant Staphylococcus aureus G6 measured after overnight incubation by broth double-dilution method; type: functional; method in brief: as §1
[25] = Cytotoxicity against HEK293 cells assessed as cell death up to 10 ug/ml measured after 24 hrs by resazurin dye-based fluorescence analysis relative to untreated control; type: toxicity; conditions: human, hek293, 24 h
Staphylococcus aureus [26] = test: Antibacterial activity against methicillin-resistant Staphylococcus aureus BRS3 measured after overnight incubation by broth double-dilution method; type: functional; method in brief: as §1
Staphylococcus aureus [27] = test: Antibacterial activity against methicillin-resistant Staphylococcus aureus NRS51 measured after overnight incubation by broth double-dilution method; type: functional; method in brief: as §1
Staphylococcus aureus [28] = test: Antibacterial activity against methicillin-resistant Staphylococcus aureus G12 measured after overnight incubation by broth double-dilution method; type: functional; method in brief: as §1
Staphylococcus aureus [29] = test: Antibiofilm activity against methicillin-sensitive Staphylococcus aureus ATCC 6538 assessed as reduction of biofilm at […] measured after 24 hrs by crystal violet staining based method relative to control; type: functional; design: scale not given: the % may be the effect or the level left
Staphylococcus aureus [30] = test: Antibacterial activity against methicillin-resistant Staphylococcus aureus S24 measured after overnight incubation by broth double-dilution method; type: functional; method in brief: as §1
Staphylococcus aureus [31] = test: Antibacterial activity against methicillin-resistant Staphylococcus aureus G14 measured after overnight incubation by broth double-dilution method; type: functional; method in brief: as §1
Staphylococcus aureus [32] = test: Antibacterial activity against methicillin-resistant Staphylococcus aureus USA600 measured after overnight incubation by broth double-dilution method; type: functional; method in brief: as §1
Staphylococcus aureus [33] = test: Antibacterial activity against methicillin-resistant Staphylococcus aureus C14 measured after overnight incubation by broth double-dilution method; type: functional; method in brief: as §1
Staphylococcus aureus [34] = test: Antibacterial activity against methicillin-resistant Staphylococcus aureus C19 measured after overnight incubation by broth double-dilution method; type: functional; method in brief: as §1
Staphylococcus aureus [35] = test: Antibacterial activity against methicillin-sensitive Staphylococcus aureus ATCC 6538 measured after overnight incubation by broth double-dilution method; type: functional; method in brief: as §1
Staphylococcus aureus [36] = test: Antibiofilm activity against methicillin-sensitive Staphylococcus aureus ATCC 6538 assessed as reduction of biofilm at 62..5 ug/ml measured after 24 hrs by crystal violet staining based method relative to control; type: functional; design: scale not given: the % may be the effect or the level left

Structure (SMILES)	MIC (Staphylococcus aureus [1]) [µg/mL]	MIC (Staphylococcus aureus [2]) [µg/mL]	MIC [3] [µg/mL]	MIC (Staphylococcus aureus [4]) [µg/mL]	MIC (Staphylococcus aureus [5]) [µg/mL]	MIC (Enterococcus faecium) [µg/mL]	MIC (Enterococcus) [µg/mL]	MIC (Staphylococcus aureus [6]) [µg/mL]	MIC (Staphylococcus aureus [7]) [µg/mL]	MIC (Enterococcus faecalis [8]) [µg/mL]	MIC (Staphylococcus aureus [9]) [µg/mL]	MIC (Staphylococcus aureus [10]) [µg/mL]	MIC (Enterococcus faecalis [11]) [µg/mL]	MIC (Listeria monocytogenes) [µg/mL]	MIC (Staphylococcus aureus [12]) [µg/mL]	MIC (Staphylococcus aureus [13]) [µg/mL]	MIC (Staphylococcus aureus [14]) [µg/mL]	MIC (Staphylococcus aureus [15]) [µg/mL]	MIC (Staphylococcus aureus [16]) [µg/mL]	MIC [17] [µg/mL]	further results
CC(C)c1ccc(-n2sc3ccccc3c2=O)cc1	≤ 0.25	0.5 (≈ 1.86 µM)	0.25 (≈ 0.928 µM)	1 (≈ 3.71 µM)	≤ 0.25	15.6 (≈ 57.9 µM)	≤ 0.25	0.5 (≈ 1.86 µM)	1 (≈ 3.71 µM)	62.5 (≈ 232 µM)	1 (≈ 3.71 µM)	≤ 0.25	15.6 (≈ 57.9 µM)	0.5 (≈ 1.86 µM)	≤ 0.25	1 (≈ 3.71 µM)	0.5 (≈ 1.86 µM)	0.5 (≈ 1.86 µM)	2 (≈ 7.42 µM)	0.5 (≈ 1.86 µM)	Activity [18]: 50 - 60%; MIC (Staphylococcus aureus [19]): ≤ 0.25 µg/mL; MIC (Staphylococcus aureus [20]): 2 µg/mL (≈ 7.42 µM); MIC (Staphylococcus aureus [21]): ≤ 0.25 µg/mL; MIC (Staphylococcus aureus [22]): 2 µg/mL (≈ 7.42 µM); MIC (Staphylococcus aureus [23]): ≤ 0.25 µg/mL; MIC (Staphylococcus aureus [24]): 0.5 µg/mL (≈ 1.86 µM); Activity [25]: > 20%; MIC (Staphylococcus aureus [26]): 2 µg/mL (≈ 7.42 µM); MIC (Staphylococcus aureus [27]): 0.5 µg/mL (≈ 1.86 µM); MIC (Staphylococcus aureus [28]): 1 µg/mL (≈ 3.71 µM); Activity (Staphylococcus aureus [29]): 50%; MIC (Staphylococcus aureus [30]): ≤ 0.25 µg/mL; MIC (Staphylococcus aureus [31]): 1 µg/mL (≈ 3.71 µM); MIC (Staphylococcus aureus [32]): 1 µg/mL (≈ 3.71 µM); MIC (Staphylococcus aureus [33]): 1 µg/mL (≈ 3.71 µM); MIC (Staphylococcus aureus [34]): 0.5 µg/mL (≈ 1.86 µM); MIC (Staphylococcus aureus [35]): 2 µg/mL (≈ 7.42 µM)
O=c1c2ccccc2sn1-c1ccc(F)cc1	1 (≈ 4.08 µM)	3.9 (≈ 15.9 µM)	2 (≈ 8.15 µM)	2 (≈ 8.15 µM)	≤ 0.25	31.3 (≈ 128 µM)	2 (≈ 8.15 µM)	2 (≈ 8.15 µM)	3.9 (≈ 15.9 µM)	> 125	3.9 (≈ 15.9 µM)	3.9 (≈ 15.9 µM)	62.5 (≈ 255 µM)	2 (≈ 8.15 µM)	2 (≈ 8.15 µM)	3.9 (≈ 15.9 µM)	1 (≈ 4.08 µM)	2 (≈ 8.15 µM)	3.9 (≈ 15.9 µM)	1 (≈ 4.08 µM)	MIC (Staphylococcus aureus [19]): 3.9 µg/mL (≈ 15.9 µM); MIC (Staphylococcus aureus [20]): 2 µg/mL (≈ 8.15 µM); MIC (Staphylococcus aureus [21]): 3.9 µg/mL (≈ 15.9 µM); MIC (Staphylococcus aureus [22]): 2 µg/mL (≈ 8.15 µM); MIC (Staphylococcus aureus [23]): 2 µg/mL (≈ 8.15 µM); MIC (Staphylococcus aureus [24]): 3.9 µg/mL (≈ 15.9 µM); MIC (Staphylococcus aureus [26]): 3.9 µg/mL (≈ 15.9 µM); MIC (Staphylococcus aureus [27]): 3.9 µg/mL (≈ 15.9 µM); MIC (Staphylococcus aureus [28]): 2 µg/mL (≈ 8.15 µM); MIC (Staphylococcus aureus [30]): 2 µg/mL (≈ 8.15 µM); Activity (Staphylococcus aureus [36]): 10%; MIC (Staphylococcus aureus [31]): 2 µg/mL (≈ 8.15 µM); MIC (Staphylococcus aureus [32]): 2 µg/mL (≈ 8.15 µM); MIC (Staphylococcus aureus [33]): 3.9 µg/mL (≈ 15.9 µM); MIC (Staphylococcus aureus [34]): 2 µg/mL (≈ 8.15 µM); MIC (Staphylococcus aureus [35]): 3.9 µg/mL (≈ 15.9 µM)
